Experimental data pooled from the literature.
Lines come from different studies, so protocols differ.
Target: Serine/threonine-protein kinase MARK2 (MARK2, Homo sapiens, UniProt Q7KZI7)

Compound | read-out | mode | technique | tested at | measurement | result
Cn1cc(-c2cccc(N3CCc4c(sc5c4CC(C)(C)C5)C3=O)c2CO)cc(Nc2ccncn2)c1=O | enzyme activity | inhibitor |  | 1 µM | inhibition | 10%
O=c1[nH]c2ccccc2n1C1CCN(Cc2ccc(-c3[nH]c4cc5ncnc5cc4nc3-c3ccccc3)cc2)CC1 | cell-free assay |  |  | 0.5 µM | remaining signal | 92.2%
Cn1cc(-c2cc(F)cc(N3CCn4c(cc5c4CCCC5)C3=O)c2CO)cc(Nc2ccc(N3CCN(C4COC4)CC3)cn2)c1=O | enzyme activity | inhibitor |  | 0.1 µM | inhibition | 14%
COc1ncccc1-c1cnn2ccc(N3CCN(C(=O)OC(C)C)CC3)nc12 | binding |  | competition with immobilised ligand | 1 µM | remaining binding | 80%
Nc1ncc(-c2nc(N3CCOCC3)nc(N3CCOCC3)n2)c(C(F)F)n1 | binding |  | competition with immobilised ligand | 10 µM | remaining binding | 77%
C#Cc1n[nH]c2c(-c3cn(C(C)c4ccccn4)c(=O)[nH]c3=O)cc(F)cc12 (stereo not shown) | enzyme activity | inhibitor |  | 1 µM | inhibition | 5.8%
Cn1cncc1[C@](O)(COc1ccc(C#N)cc1-c1ccc(OC(F)(F)F)cc1)c1ccc(C#N)cc1 | cell-free assay |  | competition with immobilised ligand | 1 µM | remaining binding | 95%
C#Cc1n[nH]c2c(-c3cn([C@@H](C)c4ccccc4)c(=O)[nH]c3=O)cc(F)cc12 | enzyme activity | inhibitor |  | 0.1 µM | inhibition | 2%
Cc1nn(C)cc1-c1nc2c(N3CCN(Cc4ccc(Cl)cc4)CC3)c(Cl)cnc2[nH]1 | binding |  | competition with immobilised ligand | 1 µM | remaining binding | 93%
CC(C)(C)c1cc(C=C(C#N)C#N)cc(Br)c1O | enzyme activity | inhibitor |  | 0.5 µM | remaining activity | 81.6%
